RGS4 block: RGS4 inhibitors, primary screen, cell-based, HEK293 M3R inducible RGS4, calcium flux | Regulator of G-protein signaling 4 (Homo sapiens), P49798 | Fluo-4 calcium flux; stronger effect = higher value; triggered by carbachol at its EC20 | B-score at 10 µM | 0.45% of 310,000 active;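 active means B-score, a plate-corrected calcium signal, over three deviations above library mean, with baseline fluorescence within five deviations of library mean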;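 further: RGS4 expression induced by doxycycline in cells with stable M3 receptor; B-score is computed from the integrated fluorescence ratio over baseline after carbachol; higher B-score means a larger calcium signal and so more RGS4 inhibition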
Target sequence (P49798 whole entry, looked up): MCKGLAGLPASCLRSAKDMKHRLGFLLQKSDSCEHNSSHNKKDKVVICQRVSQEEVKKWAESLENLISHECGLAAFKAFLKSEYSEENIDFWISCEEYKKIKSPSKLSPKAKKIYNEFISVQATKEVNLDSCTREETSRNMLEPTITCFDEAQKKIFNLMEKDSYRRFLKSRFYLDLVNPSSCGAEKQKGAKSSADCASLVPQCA
MrgX1 allo act: positive allosteric modulators of MrgX1, primary screen, HEK293 cells, Fluo-4 calcium flux | 0.63% of 310,000 active | B-score at 10 µM | FDSS; stronger effect = higher value;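 active means plate-corrected calcium response at least 3 library SD above typical, normal starting fluorescence, not activating the receptor alone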;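 further: compound read alongside a low EC10 to EC30 dose of BAM8-22 agonist; peak minus trough fluorescence over baseline measured at the second addition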
Target sequence (Q96LB2 whole entry, looked up): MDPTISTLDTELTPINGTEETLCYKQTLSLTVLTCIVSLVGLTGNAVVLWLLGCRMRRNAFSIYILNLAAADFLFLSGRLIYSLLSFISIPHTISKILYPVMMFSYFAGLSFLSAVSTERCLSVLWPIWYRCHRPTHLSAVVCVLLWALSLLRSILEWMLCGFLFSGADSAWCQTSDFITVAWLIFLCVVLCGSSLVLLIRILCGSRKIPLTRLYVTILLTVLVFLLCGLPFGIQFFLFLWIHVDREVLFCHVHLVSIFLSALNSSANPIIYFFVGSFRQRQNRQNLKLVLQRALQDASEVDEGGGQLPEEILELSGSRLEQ
MrgX1 ag: agonists of human MrgX1 receptor, primary screen, HEK293 cells, Fluo-4 calcium flux; Fluo-4 calcium fluorescence, agonist mode; stronger effect = higher value; B-score at 10 µM; 0.44% of 310,000 active;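 active means calcium response B-score plate-corrected fluorescence ratio at least 3 library SD, with starting fluorescence B-score inside 5 SD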
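Test system: HEK293 cells stably expressing human MrgX1 receptor; amount: 15,000 cells per well; doses: compound delivered in addition one of three; times: overnight plating before 1 h dye loading; detection: Fluo-4 NW calcium-flux fluorescence, kinetic read; read-out basis: B-scored fluorescence response ratio; controls: positive and negative controls per plate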
MrgX1 antag: antagonists of human MrgX1 receptor, primary screen, HEK293 cells, Fluo-4 calcium flux; BAM8-22 antagonism; stronger effect = lower value; B-score at 10 µM; Mas-related G-protein coupled receptor member X1 (Homo sapiens), Q96LB2; AID 588676, 2011; 1.3% of 310,000 active;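 active means calcium-response B-score plate-corrected more than 3 library SD below zero, starting fluorescence within 5 deviations, no agonist response on first addition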;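 further: peak minus trough fluorescence over baseline after final BAM8-22 challenge near maximal dose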
Hep lipid drop: inhibitors of hepatocyte lipid droplet formation, primary screen, imaging, high-throughput imaging, BODIPY stain; AML12 mouse hepatocytes, oleate lipid droplets; inhibition, % at 6.5 µM; 0.4% of 240,000 active;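 active means lipid droplet intensity inhibited by at least 50%, with more than 500 cells counted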
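Material: mouse AML12 hepatocyte cell line, fixed after treatment; Timing: compound with oleate, overnight; Technique: high-content imaging of BODIPY-stained droplets and DAPI nuclei; Probe or stimulus: oleate, 100 µM final; Dosing: compound at 6.5 µM only.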
RGS4 act: RGS4 potentiators or activators, primary screen, cell-based, HEK293 M3R inducible RGS4, calcium flux; carbachol calcium flux Fluo4; stronger effect = lower value; B-score at 10 µM; 0.92% of 310,000 active; AID 463111, 2010;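 active means B-score of the integrated calcium signal more than 4 SD below the library mean, with starting fluorescence not abnormally high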;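 further: negative B-score means reduced calcium response which marks RGS4 activation or potentiation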
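System: HEK293 FlpIn-TREx cells, stable M3R, doxycycline-inducible RGS4. Timing: overnight RGS4 induction, 30 min dye load 37 °C, 20 min compound RT. Also added: carbachol, ECmax concentration. Measured by: Fluo4 fluorescence kinetic imaging of calcium. Evaluation: integrated calcium ratio converted to B score.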
MrgX1 ant reconf: MrgX1 receptor antagonists, duplicate retest, confirmation, HEK293 cells, Fluo-4 calcium flux; shares compounds with MrgX1 antag; BAM8-22 calcium flux; stronger effect = lower value; remaining BAM8-22 calcium response % of control (stronger effect = lower value), % at 10 µM; 19% of 2,300 active;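 active means remaining agonist calcium response no higher than 100% minus 3 SD of agonist-only control wells, with starting fluorescence near control levels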;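 further: agonist BAM8-22 given at a near maximal EC90 to ECmax level; peak minus minimum fluorescence divided by baseline after agonist addition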
HEK293 Ca flux: nonspecific calcium signal in parental HEK293, confirmation, counter-screen for MrgX1 antagonist project, parental HEK293 cells, Fluo-4 calcium flux; shares compounds with MrgX1 antag; Fluo-4 calcium fluorescence, FDSS; fluorescence ratio F(max-min)/F0 at 10 µM; 2% of 4,000 active;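 active means duplicate-averaged calcium fluorescence ratio at least three times the standard deviation of buffer wells, a nonspecific response in parental cells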
HEK293 Ca counter: calcium response in parental HEK293 cells, primary screen, counter-screen for MrgX1 allosteric activator project, cell-based, Fluo-4 calcium flux, duplicate; Fluo-4 fluorescence ratio; stronger effect = higher value; shares compounds with MrgX1 antag; fluorescence ratio F(max-min)/F0 at 10 µM; 0.4% of 4,000 active; AID 624114, 2012;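 active means calcium fluorescence ratio, averaged over duplicates, at least 3 SD of the buffer-well ratio, meaning a nonspecific response in receptor-free cells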;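 further: untransfected parental HEK293 lacking MrgX1 used as counterscreen for MrgX1 allosteric activators; fluorescence change taken during the second addition on a kinetic imager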
HEK293 Ca cntr2: calcium response in parental HEK293 cells, primary screen, counter-screen for MrgX1 agonist project, cell-based, Fluo-4 calcium flux, duplicate, agonist mode; shares compounds with MrgX1 antag; Fluo-4 calcium fluorescence (FDSS); stronger effect = higher value; fluorescence ratio F(max-min)/F0 at 10 µM; 8.7% of 4,000 active; AID 624115, 2012;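 active means calcium fluorescence ratio at least three times the spread of buffer wells, meaning a non-specific response in parental cells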
* hit, by the source's call; i = inactive; ? = inconclusive; . = no result shown. In the library only some 3.8% were active in any assay of this set; here they are far more common.

SMILES	RGS4 block	MrgX1 allo act	MrgX1 ag	MrgX1 antag	Hep lipid drop	RGS4 act	MrgX1 ant reconf	HEK293 Ca flux	HEK293 Ca counter	HEK293 Ca cntr2
CC1CCN(c2nc3ccc(C(=O)N4CCN(Cc5ccc6c(c5)OCO6)CC4)cc3s2)CC1	i	i	i	i	.	i	.	.	.	.
O=C(NC1CC2CCCC(C1)N2C(=O)Nc1ccc(Cl)c(C(F)(F)F)c1)C1CC1 (configuration not stated)	i	i	i	i	.	i	.	.	.	.
N#CC1(NC(=O)CN2CCN(S(=O)(=O)c3ccccc3F)CC2)CCCC1	i	i	i	-4.9*	12	i	i	i	i	i
CCOP(=O)(OCC)C(NC(=O)Nc1ccc(Cl)c(Cl)c1)c1ccccc1 (configuration not stated)	i	i	i	i	11	i	.	.	.	.
Cc1ccc(NS(=O)(=O)c2ccc(OCC(N)=O)cc2)cc1	i	i	i	-9.4*	19	i	i	i	i	i
Cc1c(C(=O)N2CCN(c3ccccn3)CC2)sc2ncnc(N3CCN(c4ccccc4)CC3)c12	i	i	i	i	.	i	.	.	.	.
COCCCn1c(O)c(/C=C2\N=C(C#N)C(=Nc3ccc(C)cc3)O2)sc1=S	i	i	i	-11*	9	i	i	i	i	i
CC(=O)c1c(OC(=O)c2ccccc2Br)ccc2c(C)cc(=O)oc12	i	i	i	i	-23	i	.	.	.	.
Cc1ccc(-n2c(=O)cc(N3CCCCCC3)[nH]c2=O)cc1	i	i	i	-7.7*	?	i	i	i	i	i
COc1ccc(N=Cc2[nH]c3ccccc3c2O)cc1	i	i	i	i	-1	i	.	.	.	.
CC(C)Cc1nnc(NC(=O)CCC(=O)N2CCN(Cc3ccc(Cl)cc3)CC2)s1	i	i	i	i	-1	i	.	.	.	.
CSc1nnc(-c2cc(Br)ccc2N=Cc2c(C)[nH]n(-c3ccccc3)c2=O)c(=O)[nH]1	i	i	i	i	-2	i	.	.	.	.
O=C1NC2(CCCC2)C(=O)N1CC(=O)N(Cc1ccccc1)c1ccccc1	i	i	i	i	.	i	.	.	.	.
CCOc1cc(C#N)ccc1OCC(=O)N1CCc2ccccc2C1	i	i	i	i	-3	i	.	.	.	.
O=C(NCC(c1ccco1)N1CCc2ccccc2C1)C(=O)Nc1ccc(F)cc1F (configuration not stated)	i	i	i	-5.8*	.	i	i	i	i	i
COc1ccc(NC(=S)N2CCCC(c3nc4ccc(C)cc4[nH]3)C2)cc1 (configuration not stated)	i	i	i	-9.5*	-2	i	i	i	i	i
Cc1ccc(NC(=O)c2ccccc2-c2ccccc2C(=O)O)cc1	i	i	i	-6.6*	5	i	i	i	i	i
CN(CC(=O)c1c(N)n(C)c(=O)n(C)c1=O)c1ccccc1	i	i	i	-5.8*	-1	i	72%*	i	i	i
Nc1ncnc2nc(SCC(=O)N3CCN(c4ccccc4)CC3)[nH]c12	i	i	i	-4.7*	1	i	i	i	i	i
